From ChEMBL document CHEMBL1138559, “Synthesis and in vitro anti-HIV evaluation of a new series of 6-arylmethyl-substituted S-DABOs as potential non-nucleoside HIV-1 reverse transcriptase inhibitors” (Eur J Med Chem, 2009)

Experiments:
[1] = system: Human immunodeficiency virus 1; test: Antiviral activity against HIV1 3B infected in human MT4 cells assessed as inhibition of virus-induced cytopathic effect after 4 days by MTT assay; format: functional, organism-based; settings: Human immunodeficiency virus 1, 3B, MT4, 96 h
Outline: (§1)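 MT-4 cells at 1 × 10^5 cells/mL infected at MOI 0.02 (virus stocks titrated in MT-4, as CCID50), then put at once into wells with serial compound dilutions (DMSO stocks, 50 mM or higher). Incubation 4 days, 37 °C. Viable cells counted by MTT. IC50 taken as concentration protecting 50% of infected cells.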

[2] = system: Human immunodeficiency virus 2; test: Antiviral activity against HIV2 ROD infected in human MT4 cells assessed as inhibition of virus-induced cytopathic effect after 4 days by MTT assay; format: functional, organism-based; settings: Human immunodeficiency virus 2, ROD, MT4, 96 h; outline: as §1
[3] = Cytotoxicity against human MT4 cells by MTT assay; format: cell-based
Outline: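 Uninfected MT-4 cells run in parallel with the antiviral plates, with serial compound dilutions from DMSO stocks (50 mM or higher), for 4 days at 37 °C. Viability read by MTT. CC50 is the concentration that lowers viability of uninfected cells by 50%.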

[4] = Selectivity index, ratio of CC50 for human MT4 cells to IC50 for HIV1 3B; format: functional
Outline: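 Ratio CC50/IC50. CC50 comes from MTT viability of uninfected MT-4 cells, and IC50 from MTT protection of HIV-1-infected MT-4 cells (MOI 0.02). Both were read after 4 days at 37 °C in parallel assays.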

Row | SMILES | IC50 [1] [µM] | IC50 [2] [µM] | CC50 [3] [µM] | Ratio CC50/IC50 [4]
1 | CCc1c(Cc2c(Cl)cccc2Cl)nc(SCc2ccc([N+](=O)[O-])cc2)[nH]c1=O | 0.36 | > 278 | > 278 | >772
2 | CCc1c(Cc2c(Cl)cccc2Cl)nc(SCc2ccc(OC)cc2)[nH]c1=O | 0.16 | > 287 | > 287 | >1793
3 | COc1ccc(CSc2nc(Cc3ccc(-c4ccccc4)cc3)c(C)c(=O)[nH]2)cc1 | > 100 | > 100 | 100 | <1
4 | COc1ccc(CSc2nc(Cc3cccc4ccccc34)c(C(C)C)c(=O)[nH]2)cc1 | 0.21 | > 37.4 | 37.4 | 178
5 | COc1ccc(CSc2nc(Cc3ccc(Br)cc3)c(C)c(=O)[nH]2)cc1 | > 290 | > 290 | > 290 | –
6 | COc1ccc(CSc2nc(Cc3ccccc3Br)c(C)c(=O)[nH]2)cc1 | 1.04 | > 179 | 179 | 172
7 | COc1ccc(CSc2nc(Cc3cc(C)cc(C)c3)c(C)c(=O)[nH]2)cc1 | 1.1 | > 329 | > 329 | >299
8 | Cc1cc(C)cc(Cc2nc(SCc3ccc([N+](=O)[O-])cc3)[nH]c(=O)c2C)c1 | 5.46 | > 316 | > 316 | >58
9 | COc1ccc(CSc2nc(Cc3cc(C(F)(F)F)cc(C(F)(F)F)c3)c(C)c(=O)[nH]2)cc1 | > 256 | > 256 | > 256 | –
10 | CCc1c(Cc2cc(C)cc(C)c2)nc(SCc2ccc(OC)cc2)[nH]c1=O | 0.12 | > 317 | > 317 | >2642
11 | CCc1c(Cc2ccc(Br)cc2)nc(SCc2ccc(OC)cc2)[nH]c1=O | > 281 | > 281 | > 281 | –
12 | CCc1c(Cc2ccccc2Br)nc(SCc2ccc([N+](=O)[O-])cc2)[nH]c1=O | 0.74 | > 272 | > 272 | >368
13 | CCc1c(Cc2cccc(Br)c2)nc(SCc2ccc(OC)cc2)[nH]c1=O | 0.28 | > 201 | 201 | 718
14 | CCc1c(Cc2ccc(-c3ccccc3)cc2)nc(SCc2ccc(OC)cc2)[nH]c1=O | > 194 | > 194 | 194 | <1
15 | Cc1c(Cc2cc(C(F)(F)F)cc(C(F)(F)F)c2)nc(SCc2ccc([N+](=O)[O-])cc2)[nH]c1=O | > 248 | > 248 | > 248 | –
16 | CCc1c(Cc2cc(C)cc(C)c2)nc(SCc2ccccc2)[nH]c1=O | 0.95 | > 343 | > 343 | >361
17 | CCc1c(Cc2cc(C(F)(F)F)cc(C(F)(F)F)c2)nc(SCc2ccc([N+](=O)[O-])cc2)[nH]c1=O | > 242 | > 242 | > 242 | –
18 | CCc1c(Cc2cc(C(F)(F)F)cc(C(F)(F)F)c2)nc(SCc2ccc(OC)cc2)[nH]c1=O | ≥ 9.47 | > 249 | > 249 | <=26
19 | COc1ccc(CSc2nc(Cc3cccc(Br)c3)c(C)c(=O)[nH]2)cc1 | 6.42 | > 290 | > 290 | >45
20 | Cc1c(Cc2cccc(Br)c2)nc(SCc2ccc([N+](=O)[O-])cc2)[nH]c1=O | 14.2 | > 280 | > 280 | >20
21 | Cc1c(Cc2ccccc2Br)nc(SCc2ccc([N+](=O)[O-])cc2)[nH]c1=O | 1.46 | > 246 | ≥ 246 | >=168
22 | CCc1c(Cc2cc(C)cc(C)c2)nc(SCc2ccc([N+](=O)[O-])cc2)[nH]c1=O | 0.16 | > 305 | > 305 | >1906
23 | CCc1c(Cc2cccc3ccccc23)nc(SCc2ccc(OC)cc2)[nH]c1=O | 1.32 | > 227 | 261 | 198
24 | CCc1c(Cc2cccc(Br)c2)nc(SCc2ccc([N+](=O)[O-])cc2)[nH]c1=O | 1.34 | > 187 | 187 | 139.6
25 | CCc1c(Cc2ccccc2Br)nc(SCc2ccc(OC)cc2)[nH]c1=O | 0.23 | > 165 | 165 | 717
26 | O=c1[nH]cnc2c1ncn2[C@H]1CC[C@@H](CO)O1 [DIDANOSINE] | 5.37 | 2.71 | ≥ 529 | >=98
27 | Cc1c(Sc2ccccc2)n(COCCO)c(=O)[nH]c1=O [HEPT] | 5.06 | > 405 | ≤ 399 | 79
